Assay results gathered from unrelated publications.
Protocols differ between the studies behind these lines.

| SMILES | assay | test system | setting | measurement | value |
| --- | --- | --- | --- | --- | --- |
| Cc1ccccc1CN1C(=O)C2=C(CCN(Cc3ccccc3)C2)N2CCN=C12 | potentiometric | water | – | logP | 3.09 |
| Cc1ccc2c(c1)C(=O)[C@]1(O)CCN(c3ccc4nc(C)ccc4c3)C1=N2 | – | mouse, brain | intraperitoneal, 10 mg/kg, 30 min, single dose | concentration | 1000 nM |
| Cc1cccc(CNC(=O)c2cn(CCNC(=O)c3ccccc3Sc3c([N+](=O)[O-])ncn3C)c3cc4c(cc3c2=O)OCO4)n1 | metabolic stability | cynomolgus monkey, blood | 1 µM, whole blood | half-life | 5.92 h |
| O=C1CCC(N2Cc3cc(CO)c(F)cc3C2=O)C(=O)N1 (stereo not drawn) | – | male CD-1 mouse, plasma | intravenous, 1 mg/kg, 1.02 min | concentration | 1790 ng/mL |
| OCc1ccc(-c2nn(Cc3ccccc3)c3ccccc23)o1 | – | male CD-1 mouse, plasma | intraperitoneal, 30 mg/kg | half-life | 1.3 h |
| Cc1cc2c(C(=O)O)cccc2n1-c1nc2c(c(NCc3ccccc3)n1)CCCN2 | metabolic stability | dog, liver microsomes | 1 µM, pH 7.4 | microsomal CLint | 1.15 µL/min/mg |
| O=C(O)CC[C@H](NC(=O)N[C@@H](CCCCNC(=O)[C@H](Cc1ccc2ccccc2c1)NC(=O)[C@H]1CC[C@H](CNC(=O)CN2CCN(CC(=O)O)CCN(CC(=O)O)CCN(CC(=O)O)CC2)CC1)C(=O)O)C(=O)O | shake flask | water | – | logP | -1.01 |
| NCc1cc2c(cc1F)C(=O)N(C1CCC(=O)NC1=O)C2 (stereo not drawn) | – | male CD-1 mouse, plasma | intravenous, 1 mg/kg, 30 min | concentration | 33.2 ng/mL |
| CONC(=O)c1cccc2c1cc(C)n2-c1nc2c(c(NCc3ccccc3)n1)CCCN2 | metabolic stability | dog, liver microsomes | 1 µM, pH 7.4 | microsomal CLint | 84 µL/min/mg |
| C=CC(=O)NC1CCN(c2ncc3ncnc(Nc4ccc(Oc5ccc6c(c5)ncn6C)c(C)c4)c3n2)CC1 | – | – | pH 7.4 | logP | 4.7 |
| Cc1nc2ccc(OCc3ccc(C(F)(F)F)cc3)cc2[nH]1 | – | male BALB/c mouse, brain | intravenous, 1 mg/kg, 3 h | concentration | 402 ng/g |
| NCc1ccc(-c2nn(Cc3ccccc3)c3ccccc23)o1 | – | male CD-1 mouse, plasma | intravenous, 5 mg/kg | half-life | 1.08 h |
| CC(C)n1ncc2c(C(=O)NCC3(C)CNC3)cc(C3CC3)nc21 | – | female BALB/c mouse, plasma | intraperitoneal, 50 mg/kg, 2 h | concentration | 2230 ng/mL |
| Cc1nsc(-c2nnc3n2CCN(C(=O)c2ccc(F)cc2)[C@@H]3C)n1 | – | – | – | logP | 1.5 |
| CN(C)C(=O)c1cc2cnc(Nc3ccc(-c4ccc5c(=O)cc(N6CCOCC6)oc5c4)cc3)nc2n1C1CCCC1.Cl | – | BALB/c mouse, plasma | oral, 20 mg/kg | half-life | 4.6 h |
